Active and inactive are the calls of the source. The rule behind the calls is not given here.
What was measured:
[1] = target: Protein farnesyltransferase (Homo sapiens, UniProt P49354+P49356); assay: Inhibition of recombinant FTase (unknown origin) assessed as decrease in prenylated fluorescent peptides level using dansyl-GCVLS and FPP as substrate after 1 hr by HPLC-fluorescence detection analysis; type: protein-complex assay
Outline: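 3 nM recombinant FTase started reaction in pH 7.5 Tris buffer with DTT, 10 mM MgCl2, 10 µM ZnCl2, 0.04% DDM, plus 10 µM FPP and 5 µM dansyl-GCVLS. Run 1 h at 30 °C, stopped with acetonitrile/5% HCl, centrifuged. Prenylated peptide quantified by HPLC-fluorescence. IC50 taken from concentration-response curves.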

[2] = Inhibition of recombinant GGTase 2 (unknown origin) using recombinant Rab1A and [3H]GGPP as substrate after 20 mins by liquid scintillation counting analysis in presence of recombinant REP-2; design: species or system Homo sapiens
Outline: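 30 nM recombinant GGTase II with 2 µM His-tagged Rab1A (E. coli-expressed, Ni-NTA purified) and 1 µM REP-2 in HEPES buffer with MgCl2, DTT, NP-40. Started with 5 µM [3H]-GGPP, 20 min at 37 °C, ended with HCl/EtOH. Filtered on P-81 paper, washed and scintillation counted. Tested up to 1 mM.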

[3] = target: T1, Geranylgeranyl pyrophosphate synthase (Homo sapiens) (UniProt O95749); settings: RPMI-8226, 1 uM
T1 sequence (whole entry): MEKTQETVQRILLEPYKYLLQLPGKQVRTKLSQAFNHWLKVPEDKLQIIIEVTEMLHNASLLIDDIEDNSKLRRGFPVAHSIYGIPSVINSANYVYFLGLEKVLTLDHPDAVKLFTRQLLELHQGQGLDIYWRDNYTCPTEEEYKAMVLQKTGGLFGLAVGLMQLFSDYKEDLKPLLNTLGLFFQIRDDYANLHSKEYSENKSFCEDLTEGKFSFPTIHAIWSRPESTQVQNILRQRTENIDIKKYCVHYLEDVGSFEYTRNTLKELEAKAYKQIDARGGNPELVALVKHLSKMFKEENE

[4] = target: T1, Geranylgeranyl pyrophosphate synthase (Homo sapiens); settings: RPMI-8226, 10 uM
[5] = target: T1, Geranylgeranyl pyrophosphate synthase (Homo sapiens); assay: Inhibition of GGDPS in human RPMI-8226 cells assessed as disruption of Rap1a geranylgeranylation at 10 uM after 48 hrs by western blot analysis; type: cell-based
Outline: (§1)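 RPMI-8226 human myeloma cells exposed 48 h to test agent. For Rap1a, RIPA whole-cell lysate probed with an antibody recognising only unmodified Rap1a, β-tubulin as loading control. Rab6 read from Triton X-114 aqueous versus detergent fractions, with β-tubulin for aqueous and calnexin for detergent loading. Equal protein by BCA, SDS-PAGE/immunoblot with ECL. Blots representative of two independent experiments.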

[6] = target: T2, Farnesyl pyrophosphate synthase (Homo sapiens) (UniProt P14324); assay: Inhibition of FDPS in human RPMI-8226 cells assessed as disruption of Ras farnesylation after 48 hrs by western blot analysis; type: cell-based
T2 sequence (whole entry): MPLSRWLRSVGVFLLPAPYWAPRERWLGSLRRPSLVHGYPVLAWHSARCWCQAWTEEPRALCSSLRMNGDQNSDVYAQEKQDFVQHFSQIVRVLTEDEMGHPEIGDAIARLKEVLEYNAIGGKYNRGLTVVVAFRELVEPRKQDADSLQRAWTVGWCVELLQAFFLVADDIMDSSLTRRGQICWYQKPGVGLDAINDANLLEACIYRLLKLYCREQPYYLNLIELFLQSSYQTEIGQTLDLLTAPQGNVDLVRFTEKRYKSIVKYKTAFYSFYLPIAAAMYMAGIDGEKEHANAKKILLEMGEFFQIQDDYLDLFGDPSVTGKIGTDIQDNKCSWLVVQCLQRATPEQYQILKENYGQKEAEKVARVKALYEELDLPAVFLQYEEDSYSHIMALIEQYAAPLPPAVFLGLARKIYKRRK

[7] = target: T3, Farnesyl pyrophosphate synthase (Homo sapiens, UniProt P14324); assay: Inhibition of recombinant FDPS (unknown origin) assessed as decrease in radiolabeld […] level using GPP and [14C]IPP as substrate treated with enzyme for 10 mins prior to substrate challenge for 30 mins by liquid scintillation counting analysis
T3 sequence (P14324 whole entry): T2 sequence (whole entry)
Outline: (§2)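 Enzyme (10 nM FDPS or 20 nM GGDPS) preincubated with compound 10 min at room temperature in 50 mM Tris-HCl pH 7.7, 20 mM MgCl2, 5 mM TCEP, 5 µg/mL BSA. Started with 10 µM GPP (FDPS) or 10 µM FPP (GGDPS) plus 10 µM [14C]-IPP; 37 °C, 30 min. Stopped with saturated NaCl, butanol-extracted, counted. IC50 from concentration-response curves.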

[8] = target: T1, Geranylgeranyl pyrophosphate synthase (Homo sapiens); settings: RPMI-8226, 1 uM; remark: listed apart in the source
[9] = target: Geranylgeranyl transferase type I (Homo sapiens, UniProt P49354+P53609); assay: Inhibition of recombinant GGTase 1 (unknown origin) assessed as decrease in prenylated fluorescent peptides level using dansyl-GCVLS and GGPP as substrate after 1 hr by HPLC-fluorescence detection analysis
Outline: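 Reaction started by adding 12 nM recombinant GGTase I to pH 7.5 Tris buffer with DTT, 5 mM MgCl2, 50 µM ZnCl2, 10 mM KCl, 0.04% DDM, 10 µM GGPP and 7 µM dansyl-GCVLS. Incubated 1 h at 30 °C, then acid-acetonitrile quench. Prenylated peptide measured by HPLC with fluorescence. IC50 from concentration-response curves.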

[10] = target: T1, Geranylgeranyl pyrophosphate synthase (Homo sapiens); assay: Inhibition of GGDPS in human RPMI-8226 cells assessed as disruption of Rab6 geranylgeranylation at 10 uM after 48 hrs by western blot analysis; type: cell-based; outline: as §1
[11] = target: T4, 3-hydroxy-3-methylglutaryl-coenzyme A reductase (Homo sapiens) (UniProt P04035); assay: Inhibition of HMG-coA reductase in human RPMI-8226 cells assessed as disruption of Rap1a geranylgeranylation at 10 uM after 48 hrs by western blot analysis in presence of 1 mM mevalonate; type: cell-based
T4 sequence (whole entry): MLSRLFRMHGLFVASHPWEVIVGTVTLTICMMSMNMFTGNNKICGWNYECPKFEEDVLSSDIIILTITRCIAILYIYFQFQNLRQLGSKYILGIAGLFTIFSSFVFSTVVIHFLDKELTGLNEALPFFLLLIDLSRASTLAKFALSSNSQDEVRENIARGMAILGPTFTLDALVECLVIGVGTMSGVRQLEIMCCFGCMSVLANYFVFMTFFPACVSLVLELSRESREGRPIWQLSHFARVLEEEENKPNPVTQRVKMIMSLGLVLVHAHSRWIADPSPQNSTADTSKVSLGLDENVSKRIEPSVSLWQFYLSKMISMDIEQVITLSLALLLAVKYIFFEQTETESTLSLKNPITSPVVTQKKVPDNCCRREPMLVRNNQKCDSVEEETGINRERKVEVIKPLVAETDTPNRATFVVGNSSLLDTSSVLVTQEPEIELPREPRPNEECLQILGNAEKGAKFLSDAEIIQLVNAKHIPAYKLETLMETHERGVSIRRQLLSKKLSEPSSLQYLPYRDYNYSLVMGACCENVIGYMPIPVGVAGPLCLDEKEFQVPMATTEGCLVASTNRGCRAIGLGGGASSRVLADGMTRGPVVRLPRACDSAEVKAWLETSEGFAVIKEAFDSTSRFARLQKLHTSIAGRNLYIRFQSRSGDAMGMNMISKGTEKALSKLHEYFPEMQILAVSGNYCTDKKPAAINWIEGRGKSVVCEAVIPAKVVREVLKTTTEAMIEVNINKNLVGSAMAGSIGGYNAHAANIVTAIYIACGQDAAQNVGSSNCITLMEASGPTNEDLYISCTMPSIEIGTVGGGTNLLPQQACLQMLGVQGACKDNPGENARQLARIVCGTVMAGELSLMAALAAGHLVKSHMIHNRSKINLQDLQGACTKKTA
Outline: (§3)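 RPMI-8226 cells held 48 h with 10 µM inhibitor, with or without isoprenoid add-back (1 mM mevalonate, 10 µM FPP or 10 µM GGPP). RIPA whole-cell lysate immunoblotted with an antibody detecting only unmodified Rap1a, β-tubulin as loading control. Protein equalised by BCA. Two independent experiments.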

[12] = target: T4, 3-hydroxy-3-methylglutaryl-coenzyme A reductase (Homo sapiens); assay: Inhibition of HMG-coA reductase in human RPMI-8226 cells assessed as disruption of Rap1a geranylgeranylation at 10 uM after 48 hrs by western blot analysis; type: cell-based; outline: as §3
[13] = target: T4, 3-hydroxy-3-methylglutaryl-coenzyme A reductase (Homo sapiens); assay: Inhibition of HMG-coA reductase in human RPMI-8226 cells assessed as disruption of Rap1a geranylgeranylation at 10 uM after 48 hrs by western blot analysis in presence of 10 uM GGPP; type: cell-based; outline: as §3
[14] = target: T1, Geranylgeranyl pyrophosphate synthase (Homo sapiens); settings: RPMI-8226, 10 uM; remark: listed apart in the source
[15] = target: T1, Geranylgeranyl pyrophosphate synthase (Homo sapiens); settings: RPMI-8226, 1 uM; remark: listed apart in the source
[16] = target: T1, Geranylgeranyl pyrophosphate synthase (Homo sapiens); settings: RPMI-8226, 10 uM; remark: listed apart in the source
[17] = target: T1, Geranylgeranyl pyrophosphate synthase (Homo sapiens); settings: RPMI-8226, 10 uM; remark: listed apart in the source
[18] = target: T5, Geranylgeranyl pyrophosphate synthase (Homo sapiens, UniProt O95749); assay: Inhibition of recombinant GGDPS (unknown origin) assessed as decrease in radiolabeld GGPP level using FPP and [14C]IPP as substrate treated with enzyme for 10 mins prior to substrate challenge for 30 mins by liquid scintillation counting analysis; outline: as §2
T5 sequence (O95749 whole entry): T1 sequence (whole entry)

CC(C)=CCCC(C)=CCn1cc(CC(P(=O)(O)O)P(=O)(O)O)nn1 (mixture of isomers)
IC50 [1]: 500 µM | IC50 [2]: > 1 mM | inhibition [3]: Active | inhibition [4]: Active | disruption of Rap1a geranylgeranylation (active/not active) [5]: Active | inhibition [6]: inactive | IC50 [7]: 84 µM | inhibition [8]: Active | IC50 [9]: 200 µM | disruption of Rab6 geranylgeranylation (active/not active) [10]: Active

CC[C@H](C)C(=O)O[C@H]1C[C@@H](C)C=C2C=C[C@H](C)[C@H](CC[C@@H]3C[C@@H](O)CC(=O)O3)[C@H]21
inhibition [11]: inactive | inhibition [12]: Active | inhibition [13]: inactive

CC(C)=CCC/C(C)=C/CC(C/C=C(\C)CCC=C(C)C)(P(=O)(O)O)P(=O)(O)O
inhibition [4]: Active | disruption of Rap1a geranylgeranylation (active/not active) [5]: Active | inhibition [6]: inactive | disruption of Rab6 geranylgeranylation (active/not active) [10]: Active

CC(C)=CCC/C(C)=C\Cn1cc(CC(P(=O)(O)O)P(=O)(O)O)nn1
IC50 [1]: 400 µM | IC50 [2]: > 1 mM | inhibition [3]: Active | inhibition [4]: Active | disruption of Rap1a geranylgeranylation (active/not active) [5]: Active | inhibition [6]: inactive | inhibition [14]: inactive | IC50 [7]: 79 µM | inhibition [8]: Active | inhibition [15]: Active | IC50 [9]: 500 µM | inhibition [16]: Active | disruption of Rab6 geranylgeranylation (active/not active) [10]: Active | inhibition [17]: Active

CC(C)=CCC/C(C)=C/Cn1cc(CC(P(=O)(O)O)P(=O)(O)O)nn1
IC50 [1]: > 500 µM | IC50 [2]: > 1 mM | inhibition [3]: inactive | inhibition [4]: inactive | disruption of Rap1a geranylgeranylation (active/not active) [5]: Active | inhibition [6]: inactive | IC50 [7]: 57 µM | inhibition [8]: inactive | IC50 [9]: 340 µM

CC(C)=CCC[C@@]1(C)O[C@@H]1Cn1cc(CC(P(=O)(O)O)P(=O)(O)O)nn1 (racemic)
IC50 [1]: 400 µM | IC50 [2]: > 1 mM | disruption of Rap1a geranylgeranylation (active/not active) [5]: inactive | IC50 [18]: 23 µM | inhibition [6]: inactive | IC50 [7]: 33 µM | IC50 [9]: 500 µM | disruption of Rab6 geranylgeranylation (active/not active) [10]: inactive

CC(C)=CCC[C@]1(C)O[C@@H]1Cn1cc(CC(P(=O)(O)O)P(=O)(O)O)nn1 (racemic)
IC50 [1]: 340 µM | IC50 [2]: > 1 mM | disruption of Rap1a geranylgeranylation (active/not active) [5]: inactive | IC50 [18]: 17 µM | inhibition [6]: inactive | IC50 [7]: 47 µM | IC50 [9]: 300 µM | disruption of Rab6 geranylgeranylation (active/not active) [10]: inactive

From ChEMBL document CHEMBL3259705, “Geranyl and neryl triazole bisphosphonates as inhibitors of geranylgeranyl diphosphate synthase” (Bioorg Med Chem, 2014)
